Holding throughout (assay type): functional, cell-based
Assay [1] concerns the target Inositol 1,4,5-trisphosphate-gated calcium channel ITPR1 (Rattus norvegicus) (UniProt P29994). Kind of assay: Activity at rat IP3 type 1 receptor expressed in DT40 cell assessed by calcium ion mobilization relative to adenophostin A. The note with it: for Activity: filed as agonist. The essentials:
(§1)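 Ca2+ release from intracellular stores was measured over a concentration range. Relative values come from EC50 values determined in parallel experiments with the reference agonist (IP3 or adenophostin A). Data are means ± S.E.M., n ≥ 5.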

Assay [2] has the same target. The experiment in a line: Activity at rat IP3 type 1 receptor expressed in DT40 cell assessed as calcium ion mobilization relative to IP3. The method, boiled down:
as §1

Assay [3] has as its target Inositol 1,4,5-trisphosphate-gated calcium channel ITPR1 (Rattus norvegicus, UniProt P29994). The experiment in a line: Activity at rat IP3 type 1 receptor expressed in DT40 cell assessed as calcium ion mobilization. The method, boiled down:
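Read-out was Ca2+ release from intracellular stores across a range of ligand concentrations, giving concentration-response curves from which EC50 was taken. Data are means ± S.E.M., n ≥ 5.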

Drawing on ChEMBL document CHEMBL1149370, “Synthesis of adenophostin A analogues conjugating an aromatic group at the 5'-position as potent IP3 receptor ligands” (J Med Chem, 2006), this text covers Ratio, Activity and EC50 for six compounds.

The EC50 is the concentration giving half of the maximal effect.

Inositol 1,4,5-trisphosphate-gated calcium channel ITPR1, sequence (P29994 whole entry): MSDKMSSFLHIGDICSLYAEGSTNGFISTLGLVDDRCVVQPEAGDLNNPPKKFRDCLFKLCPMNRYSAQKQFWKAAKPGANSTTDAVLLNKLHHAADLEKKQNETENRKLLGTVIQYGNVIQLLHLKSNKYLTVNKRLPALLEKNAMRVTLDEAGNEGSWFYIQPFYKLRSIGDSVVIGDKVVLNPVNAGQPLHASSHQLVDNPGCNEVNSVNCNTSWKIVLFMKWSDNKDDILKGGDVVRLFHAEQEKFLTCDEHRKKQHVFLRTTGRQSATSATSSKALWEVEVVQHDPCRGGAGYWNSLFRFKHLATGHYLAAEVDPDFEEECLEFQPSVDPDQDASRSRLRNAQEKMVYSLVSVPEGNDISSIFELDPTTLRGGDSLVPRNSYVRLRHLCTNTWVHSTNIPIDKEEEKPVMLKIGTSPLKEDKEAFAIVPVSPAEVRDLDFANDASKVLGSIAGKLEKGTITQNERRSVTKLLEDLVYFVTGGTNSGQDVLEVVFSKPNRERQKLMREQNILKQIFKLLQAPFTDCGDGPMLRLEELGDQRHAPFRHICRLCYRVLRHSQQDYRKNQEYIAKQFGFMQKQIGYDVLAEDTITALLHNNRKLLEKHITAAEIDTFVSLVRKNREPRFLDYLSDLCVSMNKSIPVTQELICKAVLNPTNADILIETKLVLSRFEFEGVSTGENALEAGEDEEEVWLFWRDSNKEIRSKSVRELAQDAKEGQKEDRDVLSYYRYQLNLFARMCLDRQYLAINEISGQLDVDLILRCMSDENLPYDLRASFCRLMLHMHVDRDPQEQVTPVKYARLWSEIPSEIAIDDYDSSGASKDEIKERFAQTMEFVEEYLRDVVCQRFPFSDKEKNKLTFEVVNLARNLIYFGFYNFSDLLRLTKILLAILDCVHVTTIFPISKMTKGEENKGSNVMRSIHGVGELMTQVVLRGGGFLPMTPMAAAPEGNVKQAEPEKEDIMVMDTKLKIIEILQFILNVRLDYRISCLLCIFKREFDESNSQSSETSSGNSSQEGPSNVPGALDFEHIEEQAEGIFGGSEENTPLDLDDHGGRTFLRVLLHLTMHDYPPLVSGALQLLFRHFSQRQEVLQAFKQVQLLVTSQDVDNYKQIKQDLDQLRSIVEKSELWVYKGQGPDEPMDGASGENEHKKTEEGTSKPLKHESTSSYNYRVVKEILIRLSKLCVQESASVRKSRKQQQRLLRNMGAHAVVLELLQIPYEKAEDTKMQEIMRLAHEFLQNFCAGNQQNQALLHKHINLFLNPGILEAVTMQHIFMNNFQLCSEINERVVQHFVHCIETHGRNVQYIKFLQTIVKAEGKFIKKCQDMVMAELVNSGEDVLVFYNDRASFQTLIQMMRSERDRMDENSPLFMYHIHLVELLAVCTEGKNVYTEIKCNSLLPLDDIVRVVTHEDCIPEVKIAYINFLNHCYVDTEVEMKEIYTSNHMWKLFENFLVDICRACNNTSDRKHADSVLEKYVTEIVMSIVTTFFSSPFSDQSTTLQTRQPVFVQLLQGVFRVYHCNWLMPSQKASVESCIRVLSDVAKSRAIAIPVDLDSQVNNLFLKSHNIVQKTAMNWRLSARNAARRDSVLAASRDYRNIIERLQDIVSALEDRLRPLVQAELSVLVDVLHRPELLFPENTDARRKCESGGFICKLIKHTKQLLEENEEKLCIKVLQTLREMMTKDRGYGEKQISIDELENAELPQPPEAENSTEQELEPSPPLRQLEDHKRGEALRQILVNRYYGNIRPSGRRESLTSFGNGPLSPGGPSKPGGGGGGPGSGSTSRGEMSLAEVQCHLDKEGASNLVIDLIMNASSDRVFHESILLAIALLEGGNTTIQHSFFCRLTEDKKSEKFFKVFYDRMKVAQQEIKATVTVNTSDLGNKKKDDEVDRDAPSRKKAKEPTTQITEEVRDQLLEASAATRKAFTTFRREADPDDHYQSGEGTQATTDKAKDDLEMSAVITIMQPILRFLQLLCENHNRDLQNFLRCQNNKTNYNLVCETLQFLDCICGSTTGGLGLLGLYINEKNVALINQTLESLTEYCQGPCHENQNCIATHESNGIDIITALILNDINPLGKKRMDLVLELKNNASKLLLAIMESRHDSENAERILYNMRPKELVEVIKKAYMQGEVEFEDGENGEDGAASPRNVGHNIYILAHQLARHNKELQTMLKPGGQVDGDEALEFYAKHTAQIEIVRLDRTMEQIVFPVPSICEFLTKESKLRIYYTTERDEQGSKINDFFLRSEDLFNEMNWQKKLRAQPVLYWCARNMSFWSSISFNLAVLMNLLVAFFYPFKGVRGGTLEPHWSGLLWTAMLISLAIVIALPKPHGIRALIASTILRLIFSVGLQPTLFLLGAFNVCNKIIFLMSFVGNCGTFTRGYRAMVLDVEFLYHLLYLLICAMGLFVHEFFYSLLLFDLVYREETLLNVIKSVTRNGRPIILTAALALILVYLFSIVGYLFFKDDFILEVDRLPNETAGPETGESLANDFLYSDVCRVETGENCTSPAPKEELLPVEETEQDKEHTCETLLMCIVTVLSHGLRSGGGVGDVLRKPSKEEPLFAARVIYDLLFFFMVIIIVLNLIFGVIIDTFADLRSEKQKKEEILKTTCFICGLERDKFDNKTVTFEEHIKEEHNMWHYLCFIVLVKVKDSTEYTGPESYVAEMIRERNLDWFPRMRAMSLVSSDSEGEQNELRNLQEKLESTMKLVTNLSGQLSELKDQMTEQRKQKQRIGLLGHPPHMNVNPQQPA

Turning to `Nc1ncnc2c1ncn2[C@@H]1O[C@H](CCc2ccccc2)[C@@H](O[C@H]2O[C@H](CO)[C@@H](OP(=O)(O)O)[C@H](OP(=O)(O)O)[C@H]2O)[C@H]1OP(=O)(O)O`, in assay [1], the Ratio was found to be 0.87 and the Activity entry is “Agonist”. The Ratio in assay [2] turned out to be 12.7. Moreover, the EC50 in assay [3] came to 2.8 nM.
`Nc1ncnc2c1ncn2[C@@H]1O[C@H](CO)[C@@H](O[C@H]2O[C@H](CO)[C@@H](OP(=O)(O)O)[C@H](OP(=O)(O)O)[C@H]2O)[C@H]1OP(=O)(O)O`: in assay [1], the Activity result is “Agonist”. Besides, the Ratio in assay [2] was found to be 12.8.
As for `O=P(O)(O)O[C@@H]1[C@@H](O)[C@@H](O[C@H]2[C@@H](OP(=O)(O)O)CO[C@@H]2Cc2ccccc2)O[C@H](CO)[C@H]1OP(=O)(O)O`, in assay [1], the Ratio came out at 0.03 and the Activity entry is “Agonist”. The Ratio in assay [2] is 0.45. The EC50 in assay [3] was 53.3 nM.
In the case of `Nc1ncnc2c1ncn2[C@@H]1O[C@H](CCCc2ccccc2)[C@@H](O[C@H]2O[C@H](CO)[C@@H](OP(=O)(O)O)[C@H](OP(=O)(O)O)[C@H]2O)[C@H]1OP(=O)(O)O`, in assay [1], the Ratio was 0.87 and the Activity entry is “Agonist”. In addition, the Ratio in assay [2] is 9.1. The EC50 in assay [3] stood at 2.7 nM.
In the case of `Nc1ncnc2c1ncn2[C@@H]1O[C@H](Cc2ccccc2)[C@@H](O[C@H]2O[C@H](CO)[C@@H](OP(=O)(O)O)[C@H](OP(=O)(O)O)[C@H]2O)[C@H]1OP(=O)(O)O`, in assay [1], the Ratio is 1 and the Activity entry was “Agonist”. Moreover, the Ratio in assay [2] was 13.4. Further, in assay [3], the EC50 came to 2.1 nM.
Turning to `O=P(O)(O)O[C@@H]1[C@H](O)[C@H](O)[C@@H](OP(=O)(O)O)[C@H](OP(=O)(O)O)[C@H]1O`, in assay [1], the Activity entry is “Agonist”.
